Test results as given in ChEMBL document CHEMBL2069242, “Structure and activity relationship in the (S)-N-chroman-3-ylcarboxamide series of voltage-gated sodium channel blockers” (Bioorg Med Chem Lett, 2012).
≈ marks a conversion by molar mass, not a printed value. Calls of active or inactive are those of the source. The calls are words filed in the database; no cut-off is given here.

Columns and labels:
[1] = Half life in Sprague-Dawley rat at 3 umol/kg, iv; format: ADME, organism-based; details: in vivo
Procedure, shortened: (§1)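 Rat pharmacokinetics used fasted male Sprague–Dawley rats, three animals per administration route per compound. The intravenous dose was 3 µmol/kg, with a separate oral arm.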

[2] = biological target: 5-hydroxytryptamine receptor 1B (Homo sapiens) (UniProt P28222); test: Activity at 5HT1B receptor
Chain of 5-hydroxytryptamine receptor 1B (Homo sapiens) (P28222 whole entry): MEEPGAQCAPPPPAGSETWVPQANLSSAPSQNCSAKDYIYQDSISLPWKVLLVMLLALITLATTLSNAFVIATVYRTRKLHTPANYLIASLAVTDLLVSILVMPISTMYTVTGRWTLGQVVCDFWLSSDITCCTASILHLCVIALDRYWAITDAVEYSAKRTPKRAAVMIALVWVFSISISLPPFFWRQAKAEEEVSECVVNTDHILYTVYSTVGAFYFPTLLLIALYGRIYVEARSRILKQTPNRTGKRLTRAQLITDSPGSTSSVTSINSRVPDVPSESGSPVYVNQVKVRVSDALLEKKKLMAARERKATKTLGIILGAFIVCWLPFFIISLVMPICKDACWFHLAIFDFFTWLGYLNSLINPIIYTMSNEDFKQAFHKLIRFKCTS

[3] = biological target: T1, Sodium-dependent dopamine transporter (Homo sapiens, UniProt Q01959); test: Displacement of [125I]RTI-55 from DAT at 10 uM
T1 sequence (Q01959 whole entry): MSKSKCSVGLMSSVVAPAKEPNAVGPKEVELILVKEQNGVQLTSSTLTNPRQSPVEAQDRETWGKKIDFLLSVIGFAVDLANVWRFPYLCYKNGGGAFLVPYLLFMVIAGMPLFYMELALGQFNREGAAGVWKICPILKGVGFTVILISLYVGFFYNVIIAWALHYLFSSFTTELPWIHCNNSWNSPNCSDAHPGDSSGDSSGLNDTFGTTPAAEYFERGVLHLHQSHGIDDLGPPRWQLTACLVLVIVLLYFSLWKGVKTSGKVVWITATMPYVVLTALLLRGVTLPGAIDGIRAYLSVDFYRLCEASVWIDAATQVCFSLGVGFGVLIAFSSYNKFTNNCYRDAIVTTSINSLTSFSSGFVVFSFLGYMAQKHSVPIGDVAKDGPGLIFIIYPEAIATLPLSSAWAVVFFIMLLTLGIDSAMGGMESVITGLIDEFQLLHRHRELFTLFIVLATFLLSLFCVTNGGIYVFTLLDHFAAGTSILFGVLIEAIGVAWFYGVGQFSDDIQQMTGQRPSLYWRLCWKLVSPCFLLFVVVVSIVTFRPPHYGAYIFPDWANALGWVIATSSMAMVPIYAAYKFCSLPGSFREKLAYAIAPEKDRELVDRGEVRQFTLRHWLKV

[4] = biological target: T2, Alpha-2B adrenergic receptor (Homo sapiens) (UniProt P18089); test: Displacement of [3H]rauwolscine from adrenergic alpha2B receptor at 10 uM
T2 sequence (whole entry): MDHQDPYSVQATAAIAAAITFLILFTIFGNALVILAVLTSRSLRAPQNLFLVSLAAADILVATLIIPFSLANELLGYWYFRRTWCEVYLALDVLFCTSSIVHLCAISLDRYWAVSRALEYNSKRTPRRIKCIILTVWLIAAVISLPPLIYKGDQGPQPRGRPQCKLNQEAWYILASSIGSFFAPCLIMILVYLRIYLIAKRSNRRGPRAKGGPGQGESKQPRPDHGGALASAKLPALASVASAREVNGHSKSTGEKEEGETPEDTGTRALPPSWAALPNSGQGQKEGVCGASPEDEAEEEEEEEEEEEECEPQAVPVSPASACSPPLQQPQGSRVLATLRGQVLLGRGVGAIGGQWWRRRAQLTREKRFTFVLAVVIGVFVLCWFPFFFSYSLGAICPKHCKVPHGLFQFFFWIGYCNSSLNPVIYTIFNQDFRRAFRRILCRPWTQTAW

[5] = Solubility of the compound; format: physicochemical
[6] = Clearance in Sprague-Dawley rat at 3 umol/kg, iv; format: ADME, organism-based; details: in vivo; procedure, shortened: as §1
[7] = Oral bioavailability in Sprague-Dawley rat at 10 umol/kg; format: ADME, organism-based; details: in vivo; procedure, shortened: as §1
[8] = biological target: T3, Growth hormone secretagogue receptor type 1 (Homo sapiens, UniProt Q92847); test: Displacement of [125I]ghrelin from GHS receptor at 10 uM
T3 sequence (Q92847 whole entry): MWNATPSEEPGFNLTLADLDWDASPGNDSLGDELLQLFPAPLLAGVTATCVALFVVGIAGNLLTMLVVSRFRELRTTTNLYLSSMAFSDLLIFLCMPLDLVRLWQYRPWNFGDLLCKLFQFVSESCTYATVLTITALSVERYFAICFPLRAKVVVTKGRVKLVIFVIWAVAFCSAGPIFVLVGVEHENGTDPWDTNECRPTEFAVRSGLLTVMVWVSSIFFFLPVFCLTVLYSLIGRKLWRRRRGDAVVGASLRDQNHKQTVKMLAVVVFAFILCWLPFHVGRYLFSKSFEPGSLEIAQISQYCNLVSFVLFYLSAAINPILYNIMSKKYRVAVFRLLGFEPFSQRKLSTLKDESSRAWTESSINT

[9] = biological target: Sodium channel protein type 9 subunit alpha (Homo sapiens, UniProt Q15858); test: Inhibition of human NaV1.7 expressed in HEK293 cells by whole-cell voltage clamp assay; format: cell-based
Chain of Sodium channel protein type 9 subunit alpha (Q15858 whole entry): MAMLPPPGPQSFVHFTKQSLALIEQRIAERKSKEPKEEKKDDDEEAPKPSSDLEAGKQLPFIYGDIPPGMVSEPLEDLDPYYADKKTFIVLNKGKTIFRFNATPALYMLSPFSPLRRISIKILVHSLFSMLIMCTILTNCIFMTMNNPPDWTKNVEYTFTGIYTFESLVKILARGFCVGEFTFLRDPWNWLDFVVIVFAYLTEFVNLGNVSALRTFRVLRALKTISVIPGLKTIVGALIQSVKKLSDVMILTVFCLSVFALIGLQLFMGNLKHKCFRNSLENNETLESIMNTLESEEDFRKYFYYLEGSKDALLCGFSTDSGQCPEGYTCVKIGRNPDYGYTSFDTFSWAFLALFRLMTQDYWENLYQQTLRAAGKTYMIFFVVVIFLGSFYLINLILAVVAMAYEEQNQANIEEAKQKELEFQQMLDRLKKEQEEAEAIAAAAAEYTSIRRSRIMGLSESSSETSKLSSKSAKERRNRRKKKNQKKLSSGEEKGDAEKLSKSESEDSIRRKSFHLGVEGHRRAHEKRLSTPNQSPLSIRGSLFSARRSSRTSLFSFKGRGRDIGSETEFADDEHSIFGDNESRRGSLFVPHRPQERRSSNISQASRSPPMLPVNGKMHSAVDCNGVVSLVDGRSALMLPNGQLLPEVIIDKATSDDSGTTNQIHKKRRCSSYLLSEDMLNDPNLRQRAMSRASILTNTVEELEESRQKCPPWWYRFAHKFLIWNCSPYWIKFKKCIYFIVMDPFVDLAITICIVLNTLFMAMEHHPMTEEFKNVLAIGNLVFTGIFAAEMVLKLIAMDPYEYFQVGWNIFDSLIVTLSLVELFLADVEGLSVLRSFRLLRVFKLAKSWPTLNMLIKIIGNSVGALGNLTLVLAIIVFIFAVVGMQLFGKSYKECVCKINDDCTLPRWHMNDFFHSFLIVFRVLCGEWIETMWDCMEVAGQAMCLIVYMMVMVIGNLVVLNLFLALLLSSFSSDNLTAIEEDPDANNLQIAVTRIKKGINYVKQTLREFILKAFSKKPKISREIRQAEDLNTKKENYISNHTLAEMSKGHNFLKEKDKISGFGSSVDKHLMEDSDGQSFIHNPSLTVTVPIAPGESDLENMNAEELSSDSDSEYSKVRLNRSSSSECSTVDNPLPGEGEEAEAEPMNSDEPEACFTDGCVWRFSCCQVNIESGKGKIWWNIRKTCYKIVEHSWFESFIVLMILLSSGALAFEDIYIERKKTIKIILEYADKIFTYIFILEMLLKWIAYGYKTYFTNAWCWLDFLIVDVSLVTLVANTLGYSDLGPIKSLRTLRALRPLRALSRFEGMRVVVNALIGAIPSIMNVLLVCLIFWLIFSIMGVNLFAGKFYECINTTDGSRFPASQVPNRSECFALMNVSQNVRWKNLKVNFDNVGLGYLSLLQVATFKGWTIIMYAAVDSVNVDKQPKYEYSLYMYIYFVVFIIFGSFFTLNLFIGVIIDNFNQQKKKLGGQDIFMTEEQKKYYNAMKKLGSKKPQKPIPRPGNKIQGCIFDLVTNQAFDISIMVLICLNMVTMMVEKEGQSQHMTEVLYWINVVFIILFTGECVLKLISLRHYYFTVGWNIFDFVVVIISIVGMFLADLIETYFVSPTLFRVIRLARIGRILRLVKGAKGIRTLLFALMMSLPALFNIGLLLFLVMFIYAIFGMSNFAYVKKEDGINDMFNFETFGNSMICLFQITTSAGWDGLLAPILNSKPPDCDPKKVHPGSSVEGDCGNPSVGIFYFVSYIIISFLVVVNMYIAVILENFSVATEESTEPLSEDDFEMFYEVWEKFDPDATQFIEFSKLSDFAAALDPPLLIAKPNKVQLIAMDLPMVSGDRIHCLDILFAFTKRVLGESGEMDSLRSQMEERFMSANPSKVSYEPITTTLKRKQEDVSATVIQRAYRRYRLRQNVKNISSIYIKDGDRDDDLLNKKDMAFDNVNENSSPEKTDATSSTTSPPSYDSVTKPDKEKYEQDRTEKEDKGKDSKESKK
Procedure, shortened: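 Human NaV1.7 α-subunit stably expressed in HEK293 cells. Currents were recorded by perforated whole-cell automated planar patch clamp (IonWorks Quattro) in D-PBS external solution with 5.5 mM glucose. Cells were held at −65 mV, and a train of eight 30 ms steps to −20 mV at 3 Hz was applied. Half-log serial dilutions were made in DMSO, giving 0.3% DMSO in the recording solution.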

[10] = Cmax in Sprague-Dawley rat at 10 umol/kg, po; format: ADME, organism-based; design: dose 10 umol/kg, route oral; details: in vivo; procedure, shortened: as §1
[11] = biological target: T4, 5-hydroxytryptamine receptor 1A (Homo sapiens) (UniProt P08908); test: Activity at 5HT1A receptor
T4 sequence (whole entry): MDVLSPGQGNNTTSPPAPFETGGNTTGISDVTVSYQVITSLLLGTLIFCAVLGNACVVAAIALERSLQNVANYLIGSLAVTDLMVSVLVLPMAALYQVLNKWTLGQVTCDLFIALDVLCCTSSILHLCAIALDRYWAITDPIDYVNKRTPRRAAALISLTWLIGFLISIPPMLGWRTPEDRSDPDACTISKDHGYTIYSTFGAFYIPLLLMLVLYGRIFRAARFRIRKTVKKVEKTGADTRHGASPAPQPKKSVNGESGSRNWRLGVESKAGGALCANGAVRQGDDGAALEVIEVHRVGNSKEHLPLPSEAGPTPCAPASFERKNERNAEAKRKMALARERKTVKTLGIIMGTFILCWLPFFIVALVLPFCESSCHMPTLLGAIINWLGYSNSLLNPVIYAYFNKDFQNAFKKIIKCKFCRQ

[12] = biological target: Serotonin (5-HT) receptor (Homo sapiens) (UniProt P30939+P41595+Q13639+P28222+P46098+P08908+P28221+P28223+P28335+P28566+P34969+P50406+P47898+A5X5Y0+O95264+Q70Z44+Q8WXA8); test: Activity at 5HT receptor; format: protein assay
Rattus norvegicus [13] = test: Dose normalized AUC in Sprague-Dawley rat at 3 umol/kg, iv; format: ADME, organism-based; details: in vivo; procedure, shortened: as §1
Rattus norvegicus [14] = test: Dose normalized AUC in Sprague-Dawley rat at 10 umol/kg, po; format: ADME, organism-based; details: in vivo; procedure, shortened: as §1
Liver microsomes [15] = test: Intrinsic clearance in rat liver microsomes assessed per ug of protein; format: ADME, Microsome
[16] = Half life in Sprague-Dawley rat at 10 umol/kg, po; format: ADME, organism-based; details: in vivo; procedure, shortened: as §1
[17] = biological target: Voltage-gated inwardly rectifying potassium channel KCNH2 (Homo sapiens, UniProt Q12809); test: Inhibition of human ERG expressed in CHO cells by IonWorks HT assay; format: cell-based
Chain of Voltage-gated inwardly rectifying potassium channel KCNH2 (Q12809 whole entry): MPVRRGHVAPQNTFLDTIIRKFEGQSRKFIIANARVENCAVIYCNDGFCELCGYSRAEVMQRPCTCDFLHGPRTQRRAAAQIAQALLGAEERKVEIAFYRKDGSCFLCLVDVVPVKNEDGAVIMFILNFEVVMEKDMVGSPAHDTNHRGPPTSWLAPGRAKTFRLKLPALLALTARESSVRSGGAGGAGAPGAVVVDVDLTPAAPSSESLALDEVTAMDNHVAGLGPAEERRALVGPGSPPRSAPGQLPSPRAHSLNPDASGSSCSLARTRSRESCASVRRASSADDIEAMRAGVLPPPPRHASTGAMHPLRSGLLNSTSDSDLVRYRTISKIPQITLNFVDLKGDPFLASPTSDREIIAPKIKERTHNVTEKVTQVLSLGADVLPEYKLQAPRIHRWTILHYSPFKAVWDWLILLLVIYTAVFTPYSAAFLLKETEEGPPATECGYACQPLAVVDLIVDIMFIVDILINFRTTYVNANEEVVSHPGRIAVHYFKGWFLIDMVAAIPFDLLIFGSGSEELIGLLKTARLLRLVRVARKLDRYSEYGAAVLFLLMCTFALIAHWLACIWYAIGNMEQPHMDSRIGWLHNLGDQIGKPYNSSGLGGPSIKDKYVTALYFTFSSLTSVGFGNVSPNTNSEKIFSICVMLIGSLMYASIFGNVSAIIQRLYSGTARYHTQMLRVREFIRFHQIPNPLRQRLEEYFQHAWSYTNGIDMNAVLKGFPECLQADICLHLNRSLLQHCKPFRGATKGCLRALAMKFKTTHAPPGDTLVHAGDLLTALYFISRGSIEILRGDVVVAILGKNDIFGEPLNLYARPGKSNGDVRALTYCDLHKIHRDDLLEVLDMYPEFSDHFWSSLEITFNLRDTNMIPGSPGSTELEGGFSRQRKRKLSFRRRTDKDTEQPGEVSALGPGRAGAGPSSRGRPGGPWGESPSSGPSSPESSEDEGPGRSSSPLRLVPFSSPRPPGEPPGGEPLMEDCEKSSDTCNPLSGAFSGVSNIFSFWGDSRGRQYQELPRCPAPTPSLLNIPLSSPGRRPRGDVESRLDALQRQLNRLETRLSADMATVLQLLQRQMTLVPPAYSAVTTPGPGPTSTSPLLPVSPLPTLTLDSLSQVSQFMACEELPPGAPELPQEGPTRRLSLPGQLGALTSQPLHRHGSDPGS

[18] = Volume of distribution at steady state in Sprague-Dawley rat at 3 umol/kg, iv; format: ADME, organism-based; details: in vivo, read-out: Vdss; procedure, shortened: as §1
[19] = biological target: Sodium channel protein type 5 subunit alpha (Homo sapiens, UniProt Q14524); test: Inhibition of human NaV1.5 expressed in CHO cells by IonWorks assay; format: cell-based
Liver microsomes [20] = test: Intrinsic clearance in human liver microsomes assessed per ug of protein; format: ADME, Microsome
[21] = biological target: T3, Growth hormone secretagogue receptor type 1; test: Displacement of [125I]ghrelin from GHS receptor
[22] = biological target: T1, Sodium-dependent dopamine transporter; test: Displacement of [125I]RTI-55 from DAT
[23] = Tmax in Sprague-Dawley rat at 10 umol/kg, po; format: ADME, organism-based; details: in vivo; procedure, shortened: as §1
Rattus norvegicus [24] = test: Antinociceptive activity in formalin-challenged Sprague-Dawley rat assessed as latency in paw licking during phase 1 at 49 umol/kg, po administered 3 hrs prior to formalin-challenge measured up to 5 mins post formalin challenge relative to control; format: functional
Procedure, shortened: (§2)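 Sprague–Dawley rats (n = 9/group) were dosed by oral gavage 3 h before formalin, at 0, 19, 49 and 99 µmol/kg, as a nanosuspension in 1% PVP K30/0.2% SDS. Formalin was 100 µL of 2.0% injected s.c. into the dorsal left hind paw. Paw-licking time was scored over 35 min: phase 1 at 0–5 min, phase 2 at 15–35 min. Results were given as % of vehicle, with total plasma concentration as mean SD. Statistics were one-way ANOVA, then unpaired one-tailed t-test.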

[25] = biological target: T5, C-C chemokine receptor type 1 (Homo sapiens) (UniProt P32246); test: Increase in [125I]MIP-1alpha binding to CCR1 at 10 uM
T5 sequence (whole entry): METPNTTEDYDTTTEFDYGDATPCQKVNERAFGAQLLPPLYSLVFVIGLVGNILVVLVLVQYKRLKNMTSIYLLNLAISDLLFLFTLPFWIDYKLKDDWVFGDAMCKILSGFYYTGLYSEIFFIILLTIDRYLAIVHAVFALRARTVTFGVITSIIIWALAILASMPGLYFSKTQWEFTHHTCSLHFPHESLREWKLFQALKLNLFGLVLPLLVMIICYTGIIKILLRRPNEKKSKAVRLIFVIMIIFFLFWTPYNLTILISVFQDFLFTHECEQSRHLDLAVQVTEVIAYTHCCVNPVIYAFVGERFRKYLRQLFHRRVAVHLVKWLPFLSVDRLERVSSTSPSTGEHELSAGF

Plasma = test: Plasma concentration in formalin-challenged Sprague-Dawley rat at 49 umol/kg, po administered 3 hrs prior to formalin-challenge measured up to 5 mins post formalin challenge; format: ADME, organism-based; details: in vivo; procedure, shortened: as §2
[26] = Displacement of [3H]nitrobenzylthioinosine from adenosine transporter; design: species or system Homo sapiens
Rattus norvegicus [27] = test: Antinociceptive activity in formalin-challenged Sprague-Dawley rat assessed as latency in paw licking during phase 2 at […], po administered 3 hrs prior to formalin-challenge measured up to 15 to 35 mins post formalin challenge; format: functional, organism-based; procedure, shortened: as §2
Cannabinoid receptor 1 [28] = biological target: T6, Cannabinoid receptor 1 (Homo sapiens, UniProt P21554); test: Displacement of [3H]SR141716A from CB1 receptor
T6 sequence (P21554 whole entry): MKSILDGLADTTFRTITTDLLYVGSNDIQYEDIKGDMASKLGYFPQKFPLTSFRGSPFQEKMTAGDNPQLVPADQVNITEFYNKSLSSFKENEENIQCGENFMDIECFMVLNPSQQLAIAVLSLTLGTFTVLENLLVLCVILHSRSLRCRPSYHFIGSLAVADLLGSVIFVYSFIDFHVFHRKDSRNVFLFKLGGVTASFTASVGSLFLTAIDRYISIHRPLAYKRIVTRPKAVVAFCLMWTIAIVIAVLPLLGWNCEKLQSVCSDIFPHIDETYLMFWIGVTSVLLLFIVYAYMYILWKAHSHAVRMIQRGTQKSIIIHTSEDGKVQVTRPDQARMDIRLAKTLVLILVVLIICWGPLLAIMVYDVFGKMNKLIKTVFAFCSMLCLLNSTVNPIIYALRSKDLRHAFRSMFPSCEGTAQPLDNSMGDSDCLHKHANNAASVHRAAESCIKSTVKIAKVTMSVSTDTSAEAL

Cannabinoid receptor 1 [29] = biological target: T6, Cannabinoid receptor 1; test: Agonist activity at CB1 receptor by [35gammaS]GTP incorporation assay; format: functional
Homo sapiens = species on record: Homo sapiens; test: Displacement of [3H]nitrobenzylthioinosine from adenosine transporter at 10 uM
Cannabinoid receptor 1 [30] = biological target: T6, Cannabinoid receptor 1; test: Displacement of [3H]SR141716A from CB1 receptor at 10 uM
Rattus norvegicus [31] = test: Antinociceptive activity in po dosed formalin-challenged Sprague-Dawley rat assessed as latency in paw licking during phase 1 administered 3 hrs prior to formalin-challenge measured up to 5 mins post formalin challenge; format: functional, organism-based; procedure, shortened: as §2

SMILES	half-life [1] [h]	Activity [2]	solubility [5] [µM]	clearance [6] [mL/min/kg]	bioavailability [7] [%]	IC50 [9] [µM]	Cmax [10] [nM]	Activity [11]	AUC/dose (Rattus norvegicus [13]) [kg·h/L]	AUC/dose (Rattus norvegicus [14]) [kg·h/L]	CLint (Liver microsomes [15]) [µL/min/mg]	half-life [16] [h]	IC50 [17] [µM]	Vd [18] [L/kg]	IC50 [19] [µM]	CLint (Liver microsomes [20]) [µL/min/mg]	Tmax [23] [h]	further results
O=C(N[C@@H]1COc2cccc(-c3ccc(CO)nc3)c2C1)c1ccc(OCC(F)(F)F)nc1	3.8	inactive	58 (≈ 26.6 µg/mL)	42.2	66.3	0.158	380	inactive	0.4	0.27	< 10	3.5	10	11	6.31	10	1.5	inhibition [3]: 80%; inhibition [4]: 55%; inhibition [8]: 98%; Activity [12]: inactive; IC50 [21]: 0.2 µM; IC50 [22]: 2 µM
COc1cnc(-c2cccc3c2C[C@H](NC(=O)c2ccc(COCC(F)(F)F)nc2)CO3)cn1	2.2	inactive	34 (≈ 16.1 µg/mL)	25	44	0.0794	300	inactive	0.6	0.3	< 10	4.8	12.6	4.2	12.6	< 10	2.5	Activity (Rattus norvegicus [24]): 66%; Activity [25]: 127%; concentration (Plasma): 5000 nM; IC50 [26]: 1.8 µM; Activity (Rattus norvegicus [27]): inactive; IC50 (Cannabinoid receptor 1 [28]): 5 µM; Activity (Cannabinoid receptor 1 [29]): inactive; inhibition (Homo sapiens): 66%; inhibition (Cannabinoid receptor 1 [30]): 55%; Activity (Rattus norvegicus [31]): Dose-dependent effect
